From ChEMBL document CHEMBL1129476, “In vivo activity and hydrophobicity of cytostatic aziridinyl quinones” (J Med Chem, 1996) come the findings set out here.

Data set [1] can be described thus: HPLC capacity factor (logK). The format is ADME.
For data set [2], the system named is L1210. The data set can be described thus: log 1/D125 for the dose (mmol/kg) to give 125%T/C ratio (L1210) in vivo. The format is functional, Mus musculus.
Data set [3] is described as follows: E1/2 for the half-wave potential at pH=7.0 in V57. The format is ADME.
Data set [4] in a line: Observed rate of hydrolysis (logKobs) (pH=4.0). The class given is ADME. The method in brief:
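Hydrolysis followed by cyclic voltammetry at 20 °C in deaerated 0.1 M acetate buffers (pH 5.0–3.5) or 0.02 M NaH2PO4 (pH 3.5, 3.0), ionic strength 0.1 M (NaNO3). Decrease of the parent cathodic peak tracked over time. Pseudo-first-order kobs from linear regression of log concentration versus time.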

The subject of the next data set is Fungi. The data set can be described thus: log 1/MIC for fungi in mmol/L. The class given is functional.
A short description of data set [5]: log 1/anion production. The class given is functional.
Data set [6] has as its system L1210. The data set can be described thus: log 1/ID75 for the in vitro clonogenic L1210 assay with ID75 in umol/L. The class given is functional, Mus musculus.
A short description of data set [7]: Electrochemically observed pKa (pKred) of aziridines. The format is physicochemical. Conditions: read-out: pKred.
The test system of the next data set is B16. The data set can be described thus: log 1/D125 or the dose (mmol/kg) to give 125%T/C ratio (B16) in vivo. The class given is functional, Mus musculus.

Regarding `CN(C)C1=CC(=O)C(N(C)C)=CC1=O`, the Log K in [1] is -0.004.
The same measure, in the same setting: in the case of `CC1CN1C1=CC(=O)c2ccccc2C1=O` (stereo unspecified) it was 0.611; in that of `CC1=CC(=O)c2ccccc2C1=O` [MENADIONE], 0.607.
With `CC1CN1C1=C(Cl)C(=O)C(N2CC2C)=C(Cl)C1=O` (stereo unspecified), in the data set with L1210 [2], the “Log 1/D125 (L1210) (mM kg-1)” value is listed as 1.16. The compound also showed an E 1/2 in data set [3] of -0.125. The Log Kobs in data set [4] is -4.15. Besides, the “Log 1/MIC (mM L-1)” value with Fungi is listed as 1.16. In [5], this compound showed a Log 1/conc (mM min-1 L-1) of 2.65.
The compound `COC1=C(C)C(=O)C(N2CCCC2)=CC1=O` registered a Log 1/ID75 (uM L-1) in the data set with L1210 [6] of -1.66. The E 1/2 in [3] is -0.315. The Log 1/MIC (mM L-1) in the data set on Fungi was -0.26.
On to `NC1=C(Cl)C(=O)c2ccccc2C1=O`, for which the “Log K” value in data set [1] was found to be 0.259.
Regarding `O=C1C=C(N2CC=CC2)C(=O)c2ccccc21`, the “Log K” value in data set [1] is reported as 0.896.
Regarding `CC1CN1C1=C(Br)C(=O)C(N2CC2C)=C(Br)C1=O` (stereo unspecified), the “Log 1/ID75 (uM L-1)” value in the data set on L1210 [6] is recorded as 0.77. Further, in data set [4], the Log Kobs is -3.45. Besides, the “Log 1/MIC (mM L-1)” value with Fungi is recorded as 1.28. In data set [5], this compound had a Log 1/conc (mM min-1 L-1) of 2.8.
Turning to `CN(C)C1=CC(=O)c2ccccc2C1=O`, in data set [1], the “Log K” value was determined as 0.591.
`O=C1C(Cl)=C(N2CC2)C(=O)C(Cl)=C1N1CC1` gave an E 1/2 in [3] of -0.133. In data set [4], this compound gave a Log Kobs of -4.7. Moreover, the “Log 1/MIC (mM L-1)” value in the data set with Fungi was determined as 1.63. Further, the Log 1/conc (mM min-1 L-1) in [5] was determined as 2.74.
Consider `CCOC(=O)NC1=CC(=O)C(NC(=O)OCC)=CC1=O`, for which the “Log 1/ID75 (uM L-1)” value with L1210 [6] came out at 0.09. Moreover, the “Log 1/MIC (mM L-1)” value with Fungi amounted to 0.85.
With `O=C1C=C(Br)C(=O)c2ccccc21` [2-Bromo-1,4-naphthoquinone], the “Log K” value in data set [1] is 0.748.
With `O=C1C=CC(=O)c2ccccc21` [NAPHTHOQUINONE], in data set [1], the “Log K” value is 0.299.
With `O=C1C(N2CCCC2)=C(N2CC2)C(=O)C(N2CCCC2)=C1N1CC1`, in the data set on L1210 [2], the “Log 1/D125 (L1210) (mM kg-1)” value was found to be 2.07. In data set [7], the pKa stood at 10.6. Besides, in [3], the E 1/2 was -0.315. Besides, the “Log 1/D125 (mM kg-1)” value in the data set with B16 worked out at 2.4.
In the data set on L1210 [6], `CC1=C(C)C(=O)C(N2CCCC2)=CC1=O` yielded a Log 1/ID75 (uM L-1) of -1.7. In addition, the E 1/2 in data set [3] was -0.303. For the same compound, the Log 1/MIC (mM L-1) in the data set on Fungi was -0.3.
`CN(CCO)C1=C(N2CC2)C(=O)C(N(C)CCO)=C(N2CC2)C1=O`: the “Log 1/ID75 (uM L-1)” value in the data set on L1210 [6] turned out to be 0.09. In [7], the pKa is 9.7. Further, in data set [3], the E 1/2 was -0.225.
Take `O=C1C=C(N2CCCC2)C(=O)c2ccccc21`: the “Log K” value in data set [1] is 0.736.
`O=C1C=CC(=O)C=C1` [BENZOQUINONE] yielded a Log K in data set [1] of -0.466.
In the case of `CC1=CC(=O)C=C(C)C1=O`, the “Log K” value in data set [1] is reported as 0.136.
`O=C1C=C(N2CC=CC2)C(=O)C=C1N1CC=CC1` gave a Log 1/ID75 (uM L-1) with L1210 [6] of -1.62. This compound also displayed a Log 1/MIC (mM L-1) in the data set with Fungi of -0.52.
With `O=C1C=C(N2CC2)C(=O)c2ccccc21`, in data set [1], the “Log K” value is 0.346.
The compound `O=C1C=C(N2CCCC2)C(=O)C=C1N1CCCC1` displayed a Log 1/ID75 (uM L-1) in the data set on L1210 [6] of -1.61. For the same compound, the E 1/2 in data set [3] is -0.439. Moreover, in data set [1], the “Log K” value was 0.587. Moreover, the Log 1/MIC (mM L-1) in the data set with Fungi was -0.38.
As for `C/N=C1C(O)=C(N2CC2C)/C(=N\C)C(O)=C\1N1CC1C` (stereo unspecified), in the data set on L1210 [2], the “Log 1/D125 (L1210) (mM kg-1)” value was found to be 2.19. The pKa in data set [7] amounted to 9.3. This compound also yielded an E 1/2 in data set [3] of -0.4. Further, the “Log 1/D125 (mM kg-1)” value in the data set with B16 worked out at 2.33.
As for `NC1=C(N2CC2)C(=O)C(N)=C(N2CC2)C1=O`, in the data set on L1210 [6], the “Log 1/ID75 (uM L-1)” value came out at 1.16.
For `CC1CN1C1=C(N2CCCC2)C(=O)C(N2CC2C)=C(N2CCCC2)C1=O` (stereo unspecified), the pKa in [7] was 11.1. Further, the E 1/2 in data set [3] was -0.303.
As for `O=C1C(N2CC2)=C(N2CC2)C(=O)C(N2CC2)=C1N1CC1`, the “Log 1/ID75 (uM L-1)” value with L1210 [6] stood at 0.9. The pKa in data set [7] was 7.7. In addition, the E 1/2 in data set [3] was -0.245. The compound also yielded a Log Kobs in [4] of -3.7. For the same compound, the “Log 1/MIC (mM L-1)” value in the data set with Fungi is given as 0.95.
As to `CC1=C(C)C(=O)C(N2CC=CC2)=CC1=O`, the Log 1/ID75 (uM L-1) in the data set with L1210 [6] is -0.71. Also, in data set [3], the E 1/2 is -0.311. For the same compound, the Log 1/MIC (mM L-1) in the data set with Fungi is -0.17.
